A selection: hits, their analogues and other compounds. The true share with any hit is near 4.6%.
TAAR1 ag – agonists of human TAAR1; CHO RD-HGA16 TAAR1, Fluo-8 calcium fluorescence; vehicle wells 0%, saturating PEA agonist 100%; activation, % at 3 µM; actives 0.99% (n = 360,000); AID 624467;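 active = activation above the mean activation of all test compounds in the run plus 3 SD, cut at about 38% in these data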
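Test system: RD-HGA16 (CHO) cells co-expressing Gα16 and hTAAR1 / Benchmarks: DMSO vehicle as 0%, PEA at EC100 as 100% / Repeats: no replicates (n 1) / Measure: % activation from peak over basal fluorescence ratio, DMSO-to-PEA scaled / Timing: 17-24 h plating, Fluo-8 75 min 37 °C, 30 min RT / Technique: kinetic Fluo-8 calcium fluorescence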
OX1R antag-1 – antagonists of human orexin 1 receptor | actives 0.43% (n = 330,000) | CHO/OX1R cells, Fluo-8 calcium fluorescence, orexin A | inhibition, % at 5 µM;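 active = inhibition above its plate's threshold, mean inhibition of all tested compounds on the plate plus 3 SD, cut at about 37% in these data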;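 note: 0% = orexin A challenge wells and 100% = SB-334867-A antagonist wells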
Target sequence (O43613 whole entry, looked up): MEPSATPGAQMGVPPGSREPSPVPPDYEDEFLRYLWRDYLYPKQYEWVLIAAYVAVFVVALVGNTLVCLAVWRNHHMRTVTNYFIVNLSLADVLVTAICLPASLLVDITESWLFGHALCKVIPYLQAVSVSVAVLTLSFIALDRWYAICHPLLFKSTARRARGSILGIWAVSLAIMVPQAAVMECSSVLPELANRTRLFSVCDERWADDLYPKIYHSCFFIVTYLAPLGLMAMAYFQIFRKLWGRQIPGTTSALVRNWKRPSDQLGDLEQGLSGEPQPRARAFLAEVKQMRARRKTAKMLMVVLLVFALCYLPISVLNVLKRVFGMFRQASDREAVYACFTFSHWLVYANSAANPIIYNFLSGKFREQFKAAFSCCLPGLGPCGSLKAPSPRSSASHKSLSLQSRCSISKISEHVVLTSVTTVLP
CHO parental Ca – counter-screen: ATP calcium response change in parental CHO cells; parental CHO-K1, ATP-induced calcium, Fluo-8 fluorescence; AID 463079; inhibition, % at 5.6 µM; actives 0.63% (n = 330,000);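 active = inhibition above that plate's mean sample inhibition plus 3 SD, cut at about 26% in these data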;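 note: 0% = ATP-challenged DMSO wells and 100% = DMSO wells without ATP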
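Measured by: calcium-sensitive Fluo-8 fluorescence / Test system: CHO parental line / Controls: ATP-challenged DMSO wells low, unchallenged DMSO wells high / Measure: % inhibition / Compound: single nominal dose of 5.6 µM per compound / Replicates: single well per compound, no replicates / Reagent: ATP as calcium-mobilizing challenge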
GPR7 antag – blocks human GPR7 receptor signaling; actives 1.1% (n = 290,000); GPR7-expressing cells, fluorescence antagonist assay; AID 1861; inhibition, % at 4.4 µM; in the data active = inhibition above about 16%, passing the limit was not always enough;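 note: cells stimulated with the agonist NPW; 0% = agonist with vehicle and 100% = vehicle without agonist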
Target sequence (P48145 whole entry, looked up): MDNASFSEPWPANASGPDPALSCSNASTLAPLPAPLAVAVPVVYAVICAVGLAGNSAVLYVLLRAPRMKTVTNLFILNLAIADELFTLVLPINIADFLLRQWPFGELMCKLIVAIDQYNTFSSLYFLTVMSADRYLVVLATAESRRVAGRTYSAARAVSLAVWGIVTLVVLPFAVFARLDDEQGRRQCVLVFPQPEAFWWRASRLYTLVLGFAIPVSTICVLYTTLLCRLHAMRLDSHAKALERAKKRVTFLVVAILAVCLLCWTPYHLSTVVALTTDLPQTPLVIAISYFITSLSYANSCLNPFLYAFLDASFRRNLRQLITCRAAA
TAAR1 antag – human TAAR1 antagonism; inhibition, % at 3 µM; AID 624466; CHO RD-HGA16 TAAR1, Fluo-8 calcium fluorescence, antagonist; actives 1.5% (n = 360,000); Q96RJ0;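 active = inhibition above a per-plate cutoff, the mean inhibition of test compounds on that plate plus 3 SD, cut at about 49% in these data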;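 note: 0% = DMSO plus EC80 beta-PEA response and 100% = DMSO alone without agonist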
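Material: CHO RD-HGA16 cells bearing hTAAR1; compound dosing: one-point dosing, 3 µM nominal final; schedule: dye loading 75 min at 37 °C, then 30 min room temperature; measured by: calcium fluorescence with Fluo-8; control set: vehicle and agonist controls; replication: n of 1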
OX1R antag-2 – OX1R (human) antagonism; OX1R-expressing cells, FRET antagonist read-out; O43613; AID 485270; actives 1.8% (n = 330,000); inhibition, % at 6.6 µM; in the data active = inhibition mostly above about 38%, no sharp cut-off; inactive = mostly below about 40%;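 note: 0% = agonist challenge alone and 100% = reference antagonist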
TAAR1 ag conf – human TAAR1 agonism, confirmed. shares compounds with TAAR1 ag. CHO RD-HGA16 TAAR1, Fluo-8 calcium fluorescence; scaled: DMSO 0%, maximal phenethylamine 100%. activation, % at 3 µM. actives 82% (n = 2,400);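 active = activation above a cutoff set at the run's mean compound activation plus 3 SD, cut at about 39% in these data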
Ga16 nonsel ag – counter-screen for TAAR1 agonists: nonselective agonists in parental cells; shares compounds with TAAR1 ag; CHO-Ga16 parental, Fluo-8 calcium fluorescence; normalized to maximal ATP response, DMSO zero; activation, % at 3 µM; actives 50% (n = 2,400);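 active = activation above the run cutoff, the mean activation over all tested wells plus 3 SD, cut at about 12% in these data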;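 note: 0% = DMSO wells and 100% = maximal ATP response on the peak over basal ratio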
TAAR1 desens – human TAAR1 agonist that also desensitizes the receptor; inhibition, % at 3 µM; CHO RD-HGA16 hTAAR1, Fluo-8 calcium, beta-PEA response inhibition; AID 651951; actives 46% (n = 2,400); shares compounds with TAAR1 ag;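 active = inhibition above the run cutoff, the mean inhibition of all test compounds plus 3 SD, cut at about 49% in these data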;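 note: beta-PEA stimulus applied at its EC80; loss of beta-PEA calcium signal after compound pretreatment read as receptor desensitization; 0% = DMSO with beta-PEA at EC80 and 100% = DMSO alone without agonist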
Ga16 nonsel ant – nonselective Ga16 antagonism, counter-screen | shares compounds with TAAR1 ag | CHO-Ga16 ATP-induced calcium, Fluo-8 fluorescence | inhibition, % at 3 µM | actives 39% (n = 2,400) | AID 651952;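 active = inhibition above the plate's mean compound inhibition plus 3 SD, computed per plate, cut at about 22% in these data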;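 note: 0% = EC80 ATP with DMSO and 100% = DMSO wells without ATP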
An asterisk follows results filed as active; . = no result given.

SMILES | TAAR1 ag | OX1R antag-1 | CHO parental Ca | GPR7 antag | TAAR1 antag | OX1R antag-2 | TAAR1 ag conf | Ga16 nonsel ag | TAAR1 desens | Ga16 nonsel ant
COc1ccccc1NC(=O)C/C(N)=N/OCC(=O)Nc1cccc(Cl)c1 | 4.6 | 3.3 | -14.3 | . | -0.1 | 7.5 | . | . | . | .
Cc1ccc(C(=O)NNC(=S)NC(=O)c2ccco2)cc1 | 110.7* | 64.2* | 65.8* | 4.8 | 33.6 | 11.0 | 100.7* | 81.8* | 46.8 | 46.7*
O=C(O)CCC(=O)Nc1ccc(-n2ccc(C(F)(F)F)n2)cc1 | 1.8 | -5.0 | -13.7 | -4.2 | -2.8 | 5.4 | . | . | . | .
COC(=O)c1cn(NC(=O)COc2ccc(Cl)cc2)c(=O)c2ccccc12 | 3.4 | -7.7 | 3.2 | 2.7 | -2.4 | 19.0 | . | . | . | .
CCCCCC(=O)NNC(=O)c1c(O)c2ccccc2n(CC)c1=O | 48.2* | -24.1 | -18.8 | -12.9 | 7.9 | 13.9 | 18.5 | 24.1* | -3.1 | 0.0
COc1ccc(Cc2nc3ccc(C(=O)NC4CCOC4)cc3o2)cc1OC (centres undefined) | 2.7 | . | . | . | -1.6 | . | . | . | . | .
CN1C(=O)NC(c2ccccc2)C2=C1CN(CCc1ccccc1)C2=O (centres undefined) | 57.9* | -18.2 | -10.9 | 2.8 | 18.9 | 9.2 | 71.5* | 2.4 | 53.7* | 11.3
OC(c1cc(-c2ccc(C(F)(F)F)cc2)nc(C(F)(F)F)c1)C1CCCCN1 (centres undefined) | 81.9* | -2.4 | 8.5 | 42.0* | 48.3 | -15.9 | 81.6* | 61.7* | 69.1* | 69.7*
CCC1(C(=O)OC)NC(c2ccco2)C2C(=O)N(c3ccc(C)cc3)C(=O)C21 (centres undefined) | 5.4 | -12.7 | -15.9 | -12.1 | 9.2 | 1.6 | . | . | . | .
Cc1ccc(NS(=O)(=O)c2ccc(NC(=O)C(C)Sc3ccc(Cl)cc3)cc2)c(C)c1 (centres undefined) | 51.2* | -3.9 | 12.3 | 17.4 | 17.5 | 10.2 | 25.1 | 10.0 | 20.6 | 26.0*
COc1ccc(S(=O)(=O)N2CCN(C(=O)c3cc(C)oc3C)CC2)cc1OC | 0.1 | -86.2 | -1.9 | . | 6.1 | 1.4 | . | . | . | .
Cn1sc2ccccc2c1=O | 46.0* | . | . | . | -3.3 | . | 37.2 | 26.1* | 19.6 | 11.1
COc1ccc(C2C(C(=O)O)c3ccccc3C(=O)N2C)cc1Br (centres undefined) | 4.2 | -22.8 | -1.5 | -1.0 | -6.6 | 16.3 | . | . | . | .
Cc1ccc(COn2c(-c3ccc(Cl)cc3)nc3ccc([N+](=O)[O-])cc32)cc1 | 34.3 | -0.9 | -7.2 | 2.2 | 27.1 | 12.5 | . | . | . | .
O=C(Nc1ccc(C2SCCS2)cc1)c1ccccc1 | 63.1* | -11.9 | -2.7 | 8.3 | 46.2 | 7.2 | 61.6* | 28.4* | 47.7 | 36.3*
CC(C)[C@H](NS(=O)(=O)c1ccc(F)cc1F)C(=O)N1CCC[C@H]1C(=O)NCc1ccccc1 | 1.1 | . | . | . | -23.7 | . | . | . | . | .
CN(C(=O)c1ccc(NC(=O)Cc2ccc([N+](=O)[O-])cc2)cc1)C1CC1 | 77.3* | 11.0 | 5.7 | . | 38.6 | 2.8 | 97.1* | 41.5* | 34.7 | 17.1
CCC(=O)OCCn1c(=O)c2cc3c(=O)n(CCOC(=O)CC)c(=O)c3cc2c1=O | 0.7 | -2.3 | 1.6 | 7.8 | 3.7 | 18.6 | . | . | . | .
CN(CCc1ccccc1)C(=O)c1[nH]c(C(F)(F)F)nc1-c1ccccc1 | 69.7* | . | . | . | 6.4 | . | 76.8* | 5.7 | 31.6 | 3.6
CCN(CC)CCNC(=O)c1ccc(NC(=O)c2cccc(S(=O)(=O)N3CCc4ccccc43)c2)cc1 | 60.3* | . | . | . | 2.0 | . | 59.5* | -0.2 | 38.6 | 10.4
Cc1nc2c(c(=O)c3ccccc3n2C)c(=O)n1C1CCCCCC1 | 49.6* | -12.9 | -30.4 | 8.0 | -38.0 | 8.8 | 56.4* | 50.8* | 6.6 | 1.2
N#Cc1nc(-c2ccc(Cl)cc2)oc1NCCc1ccccn1 | 45.0* | -13.0 | -2.5 | -4.5 | -9.8 | 7.7 | 8.2 | 6.6 | 22.3 | 15.9
O=C(CSCC(=O)NN=Cc1ccccc1)NN=Cc1ccccc1 | 30.6 | . | . | . | -12.0 | . | . | . | . | .
O=S(=O)(NCCc1ccccc1)c1cccc2cccnc12 | 62.9* | -21.1 | -11.8 | 2.0 | -9.2 | 18.5 | 78.3* | 10.9 | 40.7 | 5.8
CC1CCCCC1NC(=O)CSc1nnc(-c2ccco2)n1N (centres undefined) | 72.7* | . | . | . | 24.4 | . | 15.4 | 3.1 | -4.6 | 2.6
NC(=O)Nn1c(CCC(=O)O)ccc1-c1ccc(Cl)cc1 | -0.2 | 0.0 | 0.6 | -5.6 | 7.1 | 16.6 | . | . | . | .
CCc1ccc(C(C(=O)NC2CCCCC2)N(C(=O)CNC(=O)c2ccco2)c2cccnc2)cc1 (centres undefined) | . | . | . | -11.8 | . | . | . | . | . | .
COc1cc2c(=O)n(CCC(=O)NCC3CCCO3)c(=O)n(CC(=O)Nc3ccc(C)c(C)c3)c2cc1OC (centres undefined) | 3.1 | -20.6 | -23.3 | -3.6 | -12.6 | 12.5 | . | . | . | .
CSc1ccccc1NC(=O)C1CCCN(S(C)(=O)=O)C1 (centres undefined) | 4.6 | -8.4 | 1.7 | -17.1 | -10.6 | 2.3 | . | . | . | .
CC(Oc1ccc(C(=O)c2ccccc2)cc1)C(=O)Nc1ccc(S(N)(=O)=O)cc1 (centres undefined) | 73.9* | 24.4 | 15.4 | 9.3 | 29.2 | 4.9 | 60.5* | 30.6* | 46.5 | 36.1*
